The species entered for data set [1] is Gallus gallus. In words: Antiangiogenic activity in chick embryo chorioallantoic membrane assessed as number of eggs showing 3 mm avascular zone at 100 ug. The format is functional, tissue-based. The procedure, abridged: (§1)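 Fertilized chicken eggs held at 37.6 °C, humidified, for 4 days; 3 mL albumin withdrawn and air sac displaced to drop the CAM, window capped, incubation at 39.0 °C. Next day a silicon ring placed on the 2–3 mm CAM and test solution applied dropwise at room temperature. Compounds in DMSO, vehicle control 0.05% DMSO in 1% methyl cellulose/0.9% NaCl. After 1 day incubator raised to 39.5 °C and eggs incubated 1 more day. Vessels then visualized by injecting fat emulsion (1 mL) into the CAM and scored for inhibition.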

The species entered for data set [2] is Gallus gallus. Briefly: Antiangiogenic activity in chick embryo chorioallantoic membrane assessed as number of eggs showing 3 mm avascular zone at 10 ug. Type of data set: functional, tissue-based. The procedure, abridged: as §1
The species entered for data set [3] is Gallus gallus. Briefly: Antiangiogenic activity in chick embryo chorioallantoic membrane assessed as number of eggs showing 3 mm avascular zone at 1 ug. Type of data set: functional, tissue-based. A digest of the protocol: as §1
Data set [4] is filed under the species Gallus gallus. Briefly: Antiangiogenic activity in chick embryo chorioallantoic membrane assessed as number of eggs showing 3 mm avascular zone at 5 ug. The format is functional, tissue-based. A digest of the protocol:
as §1

The nature of data set [5]: Hydrophobicity, Log P of the compound. The format is physicochemical. As to conditions: octanol/water. A digest of the protocol:
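Observed logP (logPow) measured by HPLC on a C18 column. Mobile phase methanol/water 3:1 (v/v) at 1.0 mL/min, UV detection at 254 nm. Test and reference compounds dissolved in mobile phase for injection.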

The species entered for data set [6] is Gallus gallus. Briefly: Antiangiogenic activity in chick embryo chorioallantoic membrane assessed as number of eggs showing 3 mm avascular zone at 2.5 ug. The format is functional, tissue-based. The procedure, abridged: as §1

As to `CCCCCCCCc1ccc(CCC(N)(CO)CO)cc1`, the inhibition in data set [1] worked out at 100%; in data set [2], 77%; in data set [3], 40%.

As for `CO[C@@H]1[C@H](OC(=O)NC(=O)CCl)CC[C@]2(CO2)[C@H]1[C@@]1(C)O[C@@H]1CC=C(C)C`, the inhibition in data set [2] came out at 82%; in data set [3], 50%; in data set [4] it was 78%.

With `C#Cc1ccc(CCC(N)(CO)CO)cc1`, the inhibition in data set [2] was found to be 42%; in data set [3], 17%; in data set [4], 17%.

The molecule `CC(=O)NC(CCc1ccc(C#CC#C[Si](C)(C)C)cc1)(COC(C)=O)COC(C)=O` yielded a log partition coefficient (logP) in data set [5] of 4.97.

As to `CC(=O)NC(CCc1ccc(C#C[Si](C)(C)C)cc1)(COC(C)=O)COC(C)=O`, the lipophilicity (logP) in data set [5] stood at 4.07.

`CC(=O)NC(CCc1ccc(C#CC#CC#C[Si](C)(C)C)cc1)(COC(C)=O)COC(C)=O` showed a logP in data set [5] of 5.9.

Consider `C#CC#CC#Cc1ccc(CCC(N)(CO)CO)cc1`, for which the inhibition was found to be 60% in data set [2], 40% in data set [3], 67% in data set [4] and 67% in data set [6].

For the molecule `C#CC#Cc1ccc(CCC(N)(CO)CO)cc1`, the inhibition in data set [2] is 90%; in data set [3] it was 35%; in data set [4] it was 79%; in data set [6], 71%.

(Values after ChEMBL document CHEMBL1156619, “TX-2152: a conformationally rigid and electron-rich diyne analogue of FTY720 with in vivo antiangiogenic activity” (Bioorg Med Chem, 2008).)
